From ChEMBL document CHEMBL1132700, “Design, synthesis, structure-activity relationships, and biological characterization of novel arylalkoxyphenylalkylamine sigma ligands as potential antipsychotic drugs” (J Med Chem, 1999)

How the values were obtained:
D(2) dopamine receptor = D(2) dopamine receptor (Rattus norvegicus, UniProt P61169); experiment: Inhibitory concentration against radioligand [3H](-)-sulpiride binding to Dopamine receptor D2 in rat
Outline: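 Striatal membranes from male Wistar rats (200–250 g), homogenized in 50 mM Tris/HCl pH 7.7, washed by repeated 50000g spins. Filtration on PEI-soaked glass-fiber filters, then scintillation counting. IC50 by nonlinear curve fitting, duplicate determinations.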

[1] = target: Sigma non-opioid intracellular receptor 1 (Rattus norvegicus, UniProt Q9R0C9); experiment: Inhibitory concentration against radioligand [3H]3-PPP binding to Sigma opioid receptor type 1 in rat brain membrane; assay type: cell membranes
Sequence of Sigma non-opioid intracellular receptor 1 (Q9R0C9 whole entry): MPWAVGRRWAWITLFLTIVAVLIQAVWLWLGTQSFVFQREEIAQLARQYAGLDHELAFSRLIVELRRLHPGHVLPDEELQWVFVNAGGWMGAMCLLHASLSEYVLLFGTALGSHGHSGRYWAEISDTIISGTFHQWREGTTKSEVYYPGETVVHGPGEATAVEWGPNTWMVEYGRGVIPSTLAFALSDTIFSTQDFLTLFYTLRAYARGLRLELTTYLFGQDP
Outline: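 Rat whole-brain membranes from male Wistar rats (200–250 g), homogenized in 50 mM Tris/HCl pH 7.7, washed by repeated 50000g spins. Incubated with 2 nM [3H]-(+)-3-PPP and at least five concentrations of unlabeled drug. Filtered on polyethylenimine-soaked glass-fiber filters and counted by scintillation. IC50 from nonlinear curve fitting of competition data, duplicate determinations.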

Mus musculus [2] = experiment: Effect at an intraperitoneal dose of 10 mg/kg against methamphetamine-induced hyperlocomotion in mice; assay type: functional
Mus musculus [3] = organism: Mus musculus; experiment: Effective dose against (+)-SKF-10047-induced stereotyped behavior in mice was determined; assay type: functional
Outline: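 Male ICR mice (25–30 g, 10 per group) acclimatized at least 1 h. Test drug given orally 30 min before (+)-SKF10,047 30 mg/kg ip. Stereotypy scored on a 0–5 scale from 10 min post-injection, every 5 min for 40 min. Vehicle plus three doses were tested. Total score expressed as percent of control, and ED25 derived.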

[4] = target: Serotonin 2 (5-HT2) receptor (Rattus norvegicus, UniProt P30994+P08909+P14842); experiment: Inhibitory concentration against radioligand [3H]ketanserin binding to 5-hydroxytryptamine 2 receptor in rat
Outline: (§1)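 Male Wistar rat brain membranes in 50 mM Tris/HCl pH 7.7. Radioligands: PCP site 5 nM [3H]-PCP; D1 1 nM [3H]-SCH23390; 5-HT1A 0.2 nM [3H]-8-OH-DPAT; 5-HT2 5 nM [3H]-ketanserin; α1 0.2 nM [3H]-prazosin. Competition with at least five drug concentrations, filtration on PEI-soaked glass-fiber filters, scintillation counting, IC50 by nonlinear curve fit.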

[5] = target: T1, 5-hydroxytryptamine receptor 1A (Rattus norvegicus, UniProt P19327); experiment: Inhibitory concentration against radioligand [3H]hydroxy-2-(di-n-propylamino)-tetralin binding to 5-hydroxytryptamine 1A receptor in rat; outline: as §1
T1 sequence (P19327 whole entry): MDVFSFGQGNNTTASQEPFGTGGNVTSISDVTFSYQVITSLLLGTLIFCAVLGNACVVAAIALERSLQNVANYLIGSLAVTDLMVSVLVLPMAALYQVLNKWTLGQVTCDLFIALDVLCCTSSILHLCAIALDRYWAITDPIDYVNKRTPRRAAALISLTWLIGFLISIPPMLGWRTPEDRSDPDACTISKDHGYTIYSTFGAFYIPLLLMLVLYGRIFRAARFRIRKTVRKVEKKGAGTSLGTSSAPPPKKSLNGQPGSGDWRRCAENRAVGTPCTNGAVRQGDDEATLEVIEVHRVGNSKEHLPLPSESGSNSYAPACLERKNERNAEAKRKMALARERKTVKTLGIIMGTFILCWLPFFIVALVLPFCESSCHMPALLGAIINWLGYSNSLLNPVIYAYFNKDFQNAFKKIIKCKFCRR

[6] = target: Glutamate receptor ionotropic, NMDA 1 (Rattus norvegicus, UniProt P35439); experiment: Inhibitory concentration against radioligand [3H]PCP binding to PCP site of N-methyl-D-aspartate glutamate receptor in rat; outline: as §1
D(1A) dopamine receptor = D(1A) dopamine receptor (Rattus norvegicus, UniProt P18901); experiment: Inhibitory concentration against radioligand [3H]SCH-23390 binding to Dopamine receptor D1 in rat; outline: as §1
Sequence of D(1A) dopamine receptor (P18901 whole entry): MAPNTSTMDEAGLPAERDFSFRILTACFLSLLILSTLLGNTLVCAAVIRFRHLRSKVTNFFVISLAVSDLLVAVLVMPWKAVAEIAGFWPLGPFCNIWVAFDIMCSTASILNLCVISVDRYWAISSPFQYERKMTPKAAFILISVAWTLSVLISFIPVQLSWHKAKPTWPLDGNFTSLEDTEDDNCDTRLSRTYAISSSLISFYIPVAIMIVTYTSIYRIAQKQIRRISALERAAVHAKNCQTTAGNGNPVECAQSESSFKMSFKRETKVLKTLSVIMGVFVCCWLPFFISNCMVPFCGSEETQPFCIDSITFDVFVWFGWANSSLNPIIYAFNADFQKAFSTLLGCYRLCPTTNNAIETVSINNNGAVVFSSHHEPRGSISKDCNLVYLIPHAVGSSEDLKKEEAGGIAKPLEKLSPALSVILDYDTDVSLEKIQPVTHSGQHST

[7] = target: T2, Adrenergic receptor alpha-1 (Rattus norvegicus, UniProt P15823+P23944+P43140); experiment: Inhibitory concentration against radioligand [3H]prazosin binding to Alpha-1 adrenergic receptor in rat; outline: as §1
T2 sequence (P15823 whole entry): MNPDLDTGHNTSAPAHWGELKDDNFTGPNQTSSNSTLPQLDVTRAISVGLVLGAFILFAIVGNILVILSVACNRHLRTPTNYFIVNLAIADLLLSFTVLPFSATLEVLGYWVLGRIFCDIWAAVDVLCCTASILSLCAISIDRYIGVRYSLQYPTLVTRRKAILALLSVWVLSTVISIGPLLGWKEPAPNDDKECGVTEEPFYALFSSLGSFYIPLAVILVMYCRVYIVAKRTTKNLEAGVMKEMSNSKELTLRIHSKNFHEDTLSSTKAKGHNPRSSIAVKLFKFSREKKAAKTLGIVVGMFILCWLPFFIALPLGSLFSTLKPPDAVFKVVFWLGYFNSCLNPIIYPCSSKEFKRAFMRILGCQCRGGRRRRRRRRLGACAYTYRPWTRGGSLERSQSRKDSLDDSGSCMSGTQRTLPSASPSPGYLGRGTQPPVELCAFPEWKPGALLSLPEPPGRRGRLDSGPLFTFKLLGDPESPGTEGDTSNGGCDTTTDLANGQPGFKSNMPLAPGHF
T2 sequence (P23944 whole entry): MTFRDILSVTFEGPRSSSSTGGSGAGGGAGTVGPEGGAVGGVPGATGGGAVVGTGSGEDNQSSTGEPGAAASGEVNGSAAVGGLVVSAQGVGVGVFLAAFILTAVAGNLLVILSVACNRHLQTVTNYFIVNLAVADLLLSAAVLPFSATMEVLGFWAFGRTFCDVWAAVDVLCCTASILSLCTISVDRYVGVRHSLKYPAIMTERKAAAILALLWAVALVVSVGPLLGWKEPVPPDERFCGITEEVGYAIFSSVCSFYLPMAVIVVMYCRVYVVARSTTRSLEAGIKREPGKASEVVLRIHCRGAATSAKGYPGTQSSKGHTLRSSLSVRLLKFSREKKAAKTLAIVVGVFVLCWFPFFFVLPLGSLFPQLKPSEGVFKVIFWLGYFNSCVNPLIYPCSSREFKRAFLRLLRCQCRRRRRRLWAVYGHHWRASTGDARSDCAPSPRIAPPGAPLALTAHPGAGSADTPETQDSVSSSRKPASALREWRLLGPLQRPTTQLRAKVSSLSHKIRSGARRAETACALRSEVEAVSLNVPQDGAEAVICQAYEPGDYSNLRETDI
T2 sequence (P43140 whole entry): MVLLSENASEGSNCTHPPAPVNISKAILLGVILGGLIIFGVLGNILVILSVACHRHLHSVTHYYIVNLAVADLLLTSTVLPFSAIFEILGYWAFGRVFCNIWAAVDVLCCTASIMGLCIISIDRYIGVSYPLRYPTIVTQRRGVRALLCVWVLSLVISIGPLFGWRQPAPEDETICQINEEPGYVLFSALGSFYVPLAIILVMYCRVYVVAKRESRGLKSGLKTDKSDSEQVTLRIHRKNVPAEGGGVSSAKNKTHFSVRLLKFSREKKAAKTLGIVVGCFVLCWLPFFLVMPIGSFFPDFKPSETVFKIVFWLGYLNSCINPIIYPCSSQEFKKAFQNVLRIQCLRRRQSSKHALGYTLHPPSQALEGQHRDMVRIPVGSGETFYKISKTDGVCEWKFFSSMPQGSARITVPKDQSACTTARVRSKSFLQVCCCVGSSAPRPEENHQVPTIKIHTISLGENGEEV

Sequence of D(2) dopamine receptor (P61169 whole entry): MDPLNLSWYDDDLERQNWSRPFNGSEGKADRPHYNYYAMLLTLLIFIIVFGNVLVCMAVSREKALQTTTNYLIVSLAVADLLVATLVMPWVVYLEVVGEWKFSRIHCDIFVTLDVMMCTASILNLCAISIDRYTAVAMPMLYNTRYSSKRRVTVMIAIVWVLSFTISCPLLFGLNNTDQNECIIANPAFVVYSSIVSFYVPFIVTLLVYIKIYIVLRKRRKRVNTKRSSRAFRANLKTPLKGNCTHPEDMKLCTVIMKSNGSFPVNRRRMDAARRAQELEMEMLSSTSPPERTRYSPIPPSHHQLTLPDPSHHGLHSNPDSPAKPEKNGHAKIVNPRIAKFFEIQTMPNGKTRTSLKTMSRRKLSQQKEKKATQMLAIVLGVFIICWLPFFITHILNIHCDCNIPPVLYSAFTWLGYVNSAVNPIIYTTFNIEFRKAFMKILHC

Structure (SMILES)	IC50 (D(2) dopamine receptor)	IC50 [1]	other results
CCCN(CCC)CCc1ccc(Cl)cc1OCCc1ccccc1	> 1000 nM		
CCCN(CCC)CCc1cc(Cl)cc(Cl)c1OCCc1ccccc1	> 1000 nM	281 nM	
COc1ccccc1N1CCN(CCc2cc(Cl)ccc2OCCc2ccccc2)CC1	88 nM	640 nM	
Clc1ccc(OCCc2ccccc2)c(CCN2CCOCC2)c1	163 nM	308 nM	
CCCN(CCC)CCc1ccc(OC)c(OCCc2cccc(Cl)c2)c1	> 1000 nM		
COc1ccc(CCN2CCN(c3ccccc3OC)CC2)cc1OCCc1ccccc1	11 nM	25 nM	
Clc1ccc(OCCc2ccccc2)c(CCCN2CCN(c3ccccn3)CC2)c1	93 nM	118 nM	
CCCN(CCC)CCc1ccc(OCCc2ccccc2)c(OC)c1	> 1000 nM	12 nM	
COc1ccc(CCN2CCOCC2)cc1OCCc1ccccc1	> 1000 nM	> 1000 nM	
CCCNCCc1ccc(OC)c(OCCc2ccccc2)c1	> 1000 nM		
O=C(CCCN1CCC(O)(c2ccc(Cl)cc2)CC1)c1ccc(F)cc1 [HALOPERIDOL]			Control (Mus musculus [2]): 7.3%
Clc1ccc(OCCc2ccccc2)c(CCN2CCN(c3ccccn3)CC2)c1	51 nM	> 1000 nM	
COc1ccc(CCN2CCN(c3ccccn3)CC2)cc1OCCc1ccccc1	295 nM	112 nM	
Clc1ccc(OCCc2ccccc2)c(CCCN2CCN(c3ncccn3)CC2)c1	115 nM	169 nM	
Clc1ccc(OCCc2ccccc2)c(CCN2CCN(c3ncccn3)CC2)c1	143 nM	> 1000 nM	
Cc1cccc(N2CCN(CCCc3cc(Cl)ccc3OCCc3ccccc3)CC2)n1	293 nM	415 nM	
Clc1ccc(OCCc2ccccc2)c(CCCN2CCN(c3ccccc3)CC2)c1	180 nM		
CCCN(CCC)CCc1cc(Br)ccc1OCCCc1ccccc1	685 nM	44 nM	
CCCN(CCC)CCc1cc(F)ccc1OCCc1ccccc1	> 1000 nM	13 nM	
COc1ccc(CCN)cc1OCCc1ccccc1	> 1000 nM		
CCCN(CCC)CCc1ccc(OCCc2ccccc2)c(O)c1	> 1000 nM	25 nM	
CN1CCc2cccc3c2[C@H]1Cc1ccc(O)c(O)c1-3 [APOMORPHINE]		> 1000 nM	
Clc1ccc(OCCc2ccccc2)c(CCN2CCCC2)c1	69 nM	36 nM	
CCCN(CCC)CCc1ccc(OC)c(OCCc2ccc(F)cc2)c1	> 1000 nM	1 nM	
CCCN(CCC)CCc1ccc(OC)c(OCCc2cccs2)c1	> 1000 nM		
CCCCCCN(CCC)CCc1ccc(OC)c(OCCc2ccccc2)c1	619 nM	1.8 nM	
CCCN(CCC)CCc1ccc(OC)c(OCCc2ccc(OC)cc2)c1	> 1000 nM	1 nM	

Structure (SMILES)	IC50 (D(2) dopamine receptor)	IC50 [1]	other results
CCCN(CCC)CCc1ccccc1OCCc1ccccc1	436 nM	15 nM	
CCCN(CCC)CCc1ccc(OC)cc1OCCc1ccccc1	> 1000 nM		
CCCN(CCC)CCc1cc(Cl)ccc1OCc1ccccc1	337 nM	118 nM	
CCCN(CCC)CCc1ccc(O)c(OCCc2ccccc2)c1	> 1000 nM		
COc1ccccc1N1CCN(CCCc2cc(Cl)ccc2OCCc2ccccc2)CC1	16 nM	319 nM	
CCCN(CCC)CCc1cc(Cl)ccc1OCCCc1ccccc1	876 nM	56 nM	
COc1cccc(CCN2CCOCC2)c1OCCc1ccccc1	> 1000 nM	373 nM	
CCCN(CCc1ccc(OC)c(OCCc2ccccc2)c1)CCC(C)C	680 nM	2.9 nM	
CCCN(CCC)CCc1ccc(OC)c(OCc2ccccc2)c1.O=C(O)C(=O)O	> 1000 nM	28 nM	
CCCN(CCC)CCCc1cccc(OC)c1OCCc1ccccc1	> 1000 nM	13 nM	
CCCN(CCC)CCc1ccc(OC)c(OCCc2ccc(OC)c(OC)c2)c1		67 nM	
CCCN(CCC)CCc1ccc(OC)c(OCCCc2ccccc2)c1	> 1000 nM		
CCCN(CCC)CCc1ccc(O)c2c1-c1ccccc1CO2	> 1000 nM	558 nM	
COc1cccc(CCN2CCN(c3ccccn3)CC2)c1OCCc1ccccc1	137 nM	> 1000 nM	
CCCN(CCC)CCc1ccc(OC)c2c1-c1ccccc1CO2	> 1000 nM	990 nM	
CCCN(CCC)CCc1cccc(OC)c1OCCCc1ccccc1	> 1000 nM	1.7 nM	
CCCN(CCC)CCCCc1cc(Cl)ccc1OCCc1ccccc1	> 1000 nM	26 nM	
COc1ccc(CCN2CCCC2)cc1OCCc1ccccc1	> 1000 nM		
CCCN(CCCO)CCc1ccc(OC)c(OCCc2ccccc2)c1	> 1000 nM	19 nM	
CCCN(CCC)CCc1cc(Br)cc(Br)c1OCCc1ccccc1	> 1000 nM	774 nM	
OC(CCCN1CCN(c2ncc(F)cn2)CC1)c1ccc(F)cc1 (stereo not given) [BMY-14802]	> 1000 nM		ED25 (Mus musculus [3]): 7.6 mg/kg
COc1cccc(CCN2CCN(c3ccccc3)CC2)c1OCCc1ccccc1	66 nM	328 nM	
COc1cccc(CCN2CCCC2)c1OCCc1ccccc1	> 1000 nM		
CCCN(CCC)CCc1cc(Cl)ccc1OCCc1ccccc1.O=C(O)C(=O)O			IC50 [4]: 196 nM; IC50 [5]: 289 nM; IC50 [6]: > 1000 nM; IC50 (D(1A) dopamine receptor): > 1000 nM; ED25 (Mus musculus [3]): 235 mg/kg; IC50 [7]: 90 nM
CCCN(CCC)CCc1cccc(F)c1OCCc1ccccc1	> 1000 nM	22 nM	
CCCN(CCC)CCc1ccc(OCCc2ccccc2)cc1OC	> 1000 nM		
